Test results from ChEMBL document CHEMBL4308883, “Development of hydroxamate-based histone deacetylase inhibitors containing 1,2,4-oxadiazole moiety core with antitumor activities” (Bioorg Med Chem Lett, 2019).

Columns and labels:
[1] = tested on: HepG2; assay: Antiproliferative activity against human HepG2 cells after 48 hrs by MTT assay; assay type: functional, cell-based; details: HepG2, 48 h
[2] = tested on: HepG2; assay: Potency index, ratio of SAHA IC50 to test compound IC50 for antiproliferative activity against human HepG2 cells; assay type: functional
[3] = tested on: HCCLM3; assay: Antiproliferative activity against human HCCLM3 cells after 48 hrs by MTT assay; assay type: functional, cell-based; details: HCCLM3, 48 h
[4] = target: T1, Histone deacetylase 1 (Homo sapiens, UniProt Q13547); assay: Inhibition of HDAC1 (unknown origin) using Boc-Lys (Ac)-AMC as substrate measured after 60 mins by […]
[5] = tested on: HepG2; assay: Induction of apoptosis in human HepG2 cells assessed as early apoptotic cells at 2.5 uM after 48 hrs by annexin V-FITC/propidium iodide staining based assay (reference value: 3.2 %); assay type: functional
[6] = target: T1, Histone deacetylase 1; assay: Inhibition of HDAC1 in human HepG2 cells assessed as increase in acetylated histone H3 levels by Western blot analysis; assay type: cell-based
Summary of the method: (§1)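 HepG2 cells were treated at three concentrations (1.25, 2.5 and 5.0), with SAHA as the reference. Acetylated histone H3 and H4 were detected by immunoblotting. Ac-H3 and Ac-H4 band intensities were quantified by densitometric scanning and normalised to β-actin, n = 3.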

[7] = tested on: HepG2; assay: Induction of apoptosis in human HepG2 cells assessed as early apoptotic cells at 5 uM after 48 hrs by annexin V-FITC/propidium iodide staining based assay (reference value: 3.2 %); assay type: functional
[8] = tested on: HepG2; assay: Induction of apoptosis in human HepG2 cells assessed as early apoptotic cells at 1.25 uM after 48 hrs by annexin V-FITC/propidium iodide staining based assay (reference value: 3.2 %); assay type: functional
[9] = tested on: HepG2; assay: Induction of apoptosis in human HepG2 cells after 48 hrs by annexin V-FITC/propidium iodide staining based assay; assay type: functional, cell-based
[10] = tested on: HepG2; assay: Induction of apoptosis in human HepG2 cells assessed as late apoptotic cells at 2.5 uM after 48 hrs by annexin V-FITC/propidium iodide staining based assay (reference value: 1.8 %); assay type: functional
[11] = target: T1, Histone deacetylase 1; assay: Inhibition of HDAC1 in human HepG2 cells assessed as increase in acetylated histone H4 levels by Western blot analysis; assay type: cell-based; summary of the method: as §1
[12] = tested on: HepG2; assay: Induction of apoptosis in human HepG2 cells assessed as late apoptotic cells at 5 uM after 48 hrs by annexin V-FITC/propidium iodide staining based assay (reference value: 1.8 %); assay type: functional
[13] = tested on: HepG2; assay: Induction of apoptosis in human HepG2 cells assessed as late apoptotic cells at 1.25 uM after 48 hrs by annexin V-FITC/propidium iodide staining based assay (reference value: 1.8 %); assay type: functional
[14] = target: T1, Histone deacetylase 1; assay: Potency index, ratio of SAHA IC50 to test compound IC50 for HDAC1 (unknown origin)

T1 sequence (Q13547 whole entry): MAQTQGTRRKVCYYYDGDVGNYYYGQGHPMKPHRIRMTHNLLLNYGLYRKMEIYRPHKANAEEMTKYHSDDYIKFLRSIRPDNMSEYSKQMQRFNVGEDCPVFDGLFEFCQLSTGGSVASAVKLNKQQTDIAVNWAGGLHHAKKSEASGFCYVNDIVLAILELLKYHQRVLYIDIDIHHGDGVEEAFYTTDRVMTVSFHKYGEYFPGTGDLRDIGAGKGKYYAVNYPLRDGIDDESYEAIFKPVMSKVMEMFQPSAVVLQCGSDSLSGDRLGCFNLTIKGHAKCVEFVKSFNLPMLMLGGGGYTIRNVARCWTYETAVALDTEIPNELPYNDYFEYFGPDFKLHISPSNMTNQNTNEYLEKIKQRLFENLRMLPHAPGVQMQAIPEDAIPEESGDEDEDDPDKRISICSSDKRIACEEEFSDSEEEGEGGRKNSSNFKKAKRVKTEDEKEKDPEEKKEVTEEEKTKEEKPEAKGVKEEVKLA

IC50 [1] [µM] | IC50 [3] [µM] | IC50 [4] [µM] | inhibition [6] | inhibition [11] | Ratio IC50 [14] | SMILES | Ratio IC50 [2] | Activity [5] [%] | Activity [7] [%] | Activity [8] [%] | Activity [9] | Activity [10] [%] | Activity [12] [%] | Activity [13] [%]
1.68 | 6.83 | 0.0121 | – | – | – | COc1ccc(N(Cc2noc(-c3cccc(C)c3)n2)C(=O)CCCCCC(=O)NO)cc1 | 2 - 4 | – | – | – | – | – | – | –
1.03 | 6.56 | 0.0105 | Dose-dependent effect | Dose-dependent effect | – | COc1ccc(N(Cc2noc(-c3cccc(F)c3)n2)C(=O)CCCCCC(=O)NO)cc1 | 2 - 4 | 44 | 50.8 | 44.6 | Dose-dependent effect | 14 | 10 | 11.1
1.07 | 5.19 | 0.0082 | Dose-dependent effect | Dose-dependent effect | 2 | COc1ccc(N(Cc2noc(-c3ccccc3)n2)C(=O)CCCCCC(=O)NO)cc1 | 2 - 4 | 42.7 | 50.2 | 40.7 | Dose-dependent effect | 11.3 | 11.5 | 10.1
– | – | – | – | – | – | O=C(CCCCCCC(=O)Nc1ccccc1)NO [VORINOSTAT] | – | 33.5 | 40.4 | 29.7 | – | 10.7 | 10.7 | 9.3
